Rows were chosen to be rich in hits. Some 2.3% of all compounds tested hit in one or more screens of this group.
ROMK primary – modulates human ROMK potassium channel activity; 130,000 compounds, 2% hits; AID 1918; P48048; Tet-inducible ROMK, thallium flux fluorescence; actives lie on both sides; B-score at 10 µM;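 active = signal ratio slope over the read window, or its plate-corrected B-score, at least 3 SD from the plate mean, either direction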;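 also: B-score of the F/F0 ratio slope over 7 to 12 s after thallium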
Target sequence (P48048 whole entry, looked up): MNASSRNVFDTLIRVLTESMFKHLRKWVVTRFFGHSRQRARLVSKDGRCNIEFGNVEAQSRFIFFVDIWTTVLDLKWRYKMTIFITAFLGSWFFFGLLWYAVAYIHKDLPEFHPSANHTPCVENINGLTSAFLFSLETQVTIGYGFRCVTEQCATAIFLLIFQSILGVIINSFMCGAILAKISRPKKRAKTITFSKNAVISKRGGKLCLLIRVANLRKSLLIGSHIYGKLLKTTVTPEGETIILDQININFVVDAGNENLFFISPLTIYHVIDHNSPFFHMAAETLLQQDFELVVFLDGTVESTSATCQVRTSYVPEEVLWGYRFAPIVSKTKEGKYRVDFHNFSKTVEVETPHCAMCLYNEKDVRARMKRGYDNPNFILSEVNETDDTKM
Autophagy mod – modulators of autophagy | MEF GFP-LC3 puncta imaging; test concentration mostly 10 µM | calls only at 10 µM (by protocol) | 190,000 compounds, 0.98% hits | AID 463193;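 active = percentage of spot-positive cells more than 3 SD above its plate mean, without a fluorescence outlier flag or 80% toxicity; inconclusive = no clear call, values can overlap the other calls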;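 also: spot-positive cell cutoff set from DMSO-treated cells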
ABCB1 block – human ABCB1 inhibition, ABCG2 as counter-screen. P08183. CCRF-Adr cells, JC-1 efflux, flow cytometry. inhibition, % at 6.6 µM. 190,000 compounds, 0.067% hits. AID 1326; in the data active = inhibition above about 40%;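 also: 0% = vehicle and 100% = reference inhibitor; higher value means more JC-1 retained so stronger ABCB1 efflux block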
Insulin prom up – MIN6 insulin promoter up-regulation | MIN6 insulin promoter-GFP reporter, high-content imaging; stronger effect = higher value | z-score at 5 µM | 190,000 compounds, 0.3% hits | AID 1625;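 active = z-score above 3 at 5 µM with at least 500 cells counted in the well; inconclusive = wells under 500 cells, flagged as cytotoxic or low count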
ABCG2 block – blocks JC-1 efflux by human ABCG2 transporter; Q9UNQ0; IgMXP3 cells, flow cytometry; inhibition, % at 6.6 µM; 190,000 compounds, 0.1% hits; AID 1325;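 active = inhibition above 80%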;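 also: 0% = DMSO and 100% = nicardipine control wells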
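Test system: IgMXP3 (ABCG2) plus far-red-tagged CCRF-Adr (ABCB1) cells. Reagent: JC-1 dye as substrate. Timing: 10 min exposure at 25 °C with rotation, no wash. Measured by: flow cytometric JC-1 green MFI at 530 nm. Read-out: percent efflux inhibition, scaled nicardipine 100% to DMSO 0%. Control set: nicardipine and DMSO wells.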
SDO1 yeast rescue – sdo1-depleted yeast growth rescue; S. cerevisiae sdo1-depleted JHY4D growth rescue, OD600 30 h; stronger effect = higher value; pdr5 snq2 efflux-pump mutant strain; z-score at 10 µM; 140,000 compounds, 0.21% hits;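 active = z-score above 3 at both the 24 hr and the 30 hr optical density reads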;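 also: z-score against mean and SD of all compound wells on the same plate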
ROMK hit retest – retested hit modulating human ROMK potassium channel; shares compounds with ROMK primary; ROMK thallium flux, fluorescence ratio; stronger effect = lower value; normalized thallium flux (F/F0 slope) at 10 µM; 3,000 compounds, 54% hits;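 active = Flux at 10 µM at least 3 SD below or above vehicle control mean in one or both replicates; inconclusive = no clear call, values can overlap the other calls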
An asterisk follows results filed as active; i = inactive; ? = inconclusive; . = no result given; + = active, no number; [ ] = remark or other dose.

SMILES	ROMK primary	Autophagy mod	ABCB1 block	Insulin prom up	ABCG2 block	SDO1 yeast rescue	ROMK hit retest
O=C(CCc1ccccc1)N1CCN(c2ccc([N+](=O)[O-])cc2)CC1	-3.6*	i	1	0.37	10	.	0.063*
Cc1[nH]c2ccccc2c1C(=O)CSc1nc2ccccc2c(=O)n1CCCN1CCOCC1	-0.27	i	3	-1.2	2	-1.6	.
O=C(NNS(=O)(=O)c1ccc2ccccc2c1)C1CCN(Cc2ccccc2)CC1	.	i	0	.	0	0.64	.
O=C(CCC(=O)N1CCN(S(=O)(=O)c2ccc3ccccc3c2)CC1)Nc1cc(Cl)cc(Cl)c1	0.13	i	0	-0.22	-1	.	.
Cc1c(NC(=O)CCc2ccccc2)cccc1[N+](=O)[O-]	-0.35	i	0	.	2	.	.
Cc1cc(N2CCCCC2)nc(NCc2ccccc2)n1	.	i	0	-0.51	0	-0.41	0.065*
Cc1ccc(CNC(=O)CN(C)S(=O)(=O)c2cccs2)cc1	-1	i	0	.	1	.	.
COC(=O)c1sccc1NC(=O)/C=C/c1ccc(Cl)cc1	.	i	0	0.64	12	0.21	.
COc1cc(/C=C/C(=O)c2ccc(NS(=O)(=O)c3ccc(C)cc3)cc2)ccc1OC(F)F	0.51	i	0	-0.03	-1	-0.16	.
Cc1cc(C)c(C)c(S(=O)(=O)NC2CCN(Cc3ccccc3)CC2)c1C	-4*	i	1	-0.32	0	.	0.063*
c1ccc(CC2=NCCN2)cc1	3.1*	i	0	-0.31	4	1.6	0.079
Cc1ccccc1NC(=O)/C=C1\SC(=O)NC1=O	0.68	i	1	-0.48	8	.	.
Cc1[nH][nH]c(=O)c1C(c1c(C)[nH][nH]c1=O)c1cn(Cc2ccc(Cl)c(Cl)c2)c2ccccc12	.	i	0	-0.14	2	-1.3	0.056*
COc1cc(/C=N/NC(=O)C2(O)c3ccccc3-c3ccccc32)ccc1O	-0.0093	i	0	0	1	0.41	.
CCOC(=O)/C(=C/C=C1\Sc2cc(C)c(C)cc2N1CC)C(C)=O	.	i	0	.	1	.	.
COc1ccccc1C(=O)NCCNC(=O)c1ccco1	-0.35	i	1	.	27	0.89	0.076
Cc1ccc(C2C(C#N)=C(N)Oc3nc(-c4ccccc4)[nH]c32)o1 (stereo not drawn)	.	i	0	-0.44	2	-0.37	?
NC(=O)C1CCN(CC(=O)Nc2ccccc2Sc2ccccc2)CC1	.	i	1	0.28	1	0.39	0.068*
CCOC(=O)CSc1nc2c(sc(=S)n2-c2ccccc2OC)c(=O)n1Cc1ccco1	.	i	10	-0.05	1	-0.77	0.049*
COC(=O)c1cc(NC(=O)c2ccccc2)c(=O)oc1C/C=N\OCc1ccc(Cl)cc1Cl	-2.8*	i	1	0.29	2	-0.79	0.065*
O=C(Nc1nc(-c2cccs2)c(C(=O)C(F)(F)F)s1)c1ccccc1	-6.5*	i	1	-1.1	45	-1.1	0.054*
O=C(COc1ccccc1-c1ccccc1)NN=C1CCCC1	0.062	i	1	0.07	3	.	.
CCn1c(=O)c(C)nn2c3ccccc3nc12	.	i	0	-0.31	1	-0.12	0.073
Cn1c(=O)c2c(nc(Br)n2CCCc2ccccc2)n(C)c1=O	-4.1*	i	0	0.22	1	-0.25	0.063*
Cc1cc2cc(CN(Cc3nnnn3C3CCCCC3)CC3CCCO3)c(=O)[nH]c2cc1C (stereo not drawn)	-5.7*	i	1	0.76	2	-0.97	?
SMILES	ROMK primary	Autophagy mod	ABCB1 block	Insulin prom up	ABCG2 block	SDO1 yeast rescue	ROMK hit retest
O=[N+]([O-])c1ccc(Sc2n[nH]c(-c3ccc(Cl)cc3Cl)n2)nc1	.	i	0	0.29	8	0.09	0.06*
C=CCn1c(SCc2c(C)noc2C)nc2cc(C(=O)O)ccc2c1=O	6*	i	0	.	0	0.01[7.2 µM]	?
CO/N=C\CC(=O)Nc1ccc(Cl)cc1Cl	2	i	0	.	4	.	.
CCOC(=O)N1CCN(C(=O)C2CCCN(S(=O)(=O)c3cccnc3)C2)CC1 (stereo not drawn)	.	i	-3	-0.76	-3	-0.01	0.078
COc1cc(/C=c2\sc3nc(-c4ccncc4)nn3c2=O)ccc1OC(C)=O	0.31	i	-1	0.41	36	-1.4	.
Cc1cc(/C=N/NC(=O)c2cccs2)c(C)n1-c1ccccc1	3.8*	i	1	0.11	5	-0.23	0.081
CCOC(=O)C1=C(Cc2ccc(F)cc2)C(=O)c2ccccc2C1=O	-3.3*	i	0	1.6	3	-1.2	0.061*
Oc1ccc(C=Nc2ccc(N3CCOCC3)cc2)c(O)c1	.	i	0	-0.12	1	0.31	.
O=C1N(Cc2cccc(Cl)c2)C[C@@H]2C[C@@H](c3cccn3-c3cccnc3)N3CCC[C@@]123	-2.7*	i	6	-1.1	4	.	0.061*
Cc1ccc(C)c(N2CCN(S(=O)(=O)c3ccc4[nH]c(=O)c(=O)[nH]c4c3)CC2)c1	3.9*	i	0	0.43	2	0.52	?
CCOc1ccc(/C=C/[N+](=O)[O-])c2ccccc12	-3.8*	i	0	-0.3	-1	-1.7	0.043*
CCOC(=O)c1sc(NC(=O)CSc2nc(C)cc(C)n2)c(C#N)c1C	.	i	1	0.78	3	-1.1	.
O=C(CN1CCCC1)Nc1c2c(nc3ccccc13)N(Cc1ccccc1)CC2	-3.1*	i	2	0.2	0	2	0.061*
CCCNC(=O)COc1ccc(S(=O)(=O)Nc2ccc(C)cc2)cc1	-0.42	i	0	.	1	0.19	.
O=C(NC(Nc1nc2ccc([N+](=O)[O-])cc2s1)(C(F)(F)F)C(F)(F)F)c1cccnc1	-1.6	i	1	-4	36	1.8	.
O=C(O)C1CC=CCC1C(=O)c1ccccc1 (stereo not drawn)	3.4*	i	1	-1.1	0	1.2	0.081
CCOc1ncccc1C(=O)OCc1ccccc1	-0.64	i	0	0.26	1	-0.22	.
Cc1cccc2cc(CN(CCCN(C)C)C(=S)NCCc3ccccc3)c(=O)[nH]c12	-3.1	i	0	-0.38	-1	.	.
COc1ccc(NC(=O)C2C3CC/C=C\CCC32)cc1 (stereo not drawn)	.	.	.	-0.4	.	.	.
N=c1n(Cc2ccccc2)c2ccccc2n1Cc1ccccc1	-3.6*	i	0	-1.6	2	0.19	?
Cn1c(=O)c([N+](=O)[O-])c(Cl)c2ccccc21	-5.1*	i	1	.	4	.	0.049*
COc1ccc(CCNC(=O)C2CCN(Cc3nc(-c4cccc(Cl)c4)oc3C)CC2)cc1OC	.	i	2	-0.99	2	0.8	.
Cc1ccc2c(c1)nnn2C1CCN(CC(=O)Nc2ccccc2N2CCOCC2)CC1	-4.2*	i	2	-1.7	5	-1.2	0.055*
COc1nccnc1NS(=O)(=O)c1ccc(N=Cc2c(C)[nH]n(-c3ccc(Cl)cc3)c2=O)cc1	.	i	-1	0.06	5	1.1	.
O=C(O)c1ccc(COc2ccc(Cl)cc2)o1	.	i	0	0.09	6	0.63	?

Assay outcomes deposited in PubChem by several laboratories.
